Screening results: PubChem, several laboratories
GSTO1 counter: blocks human GSTO1 in RBBP9 counter-screen | actives 1.1% (n = 300,000) | inhibition, % at 5.96 µM | recombinant GSTO1, activity-based probe fluorescence polarization;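 active = inhibition above the campaign mean inhibition plus 3 SD, cut at about 35% in these data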
Target sequence (P78417 whole entry, looked up): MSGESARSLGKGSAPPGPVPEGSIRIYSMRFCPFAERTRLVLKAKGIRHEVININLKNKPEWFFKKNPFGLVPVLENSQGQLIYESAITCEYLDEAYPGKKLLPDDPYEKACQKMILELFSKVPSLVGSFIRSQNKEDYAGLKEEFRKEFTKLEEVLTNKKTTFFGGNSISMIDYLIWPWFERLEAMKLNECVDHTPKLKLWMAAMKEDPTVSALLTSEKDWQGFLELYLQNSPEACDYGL
Apaf1 inhib: blocks human Apaf-1 apoptosome activity. inhibition, % at 20 µM. O14727. AID 489030. reconstituted apoptosome caspase-3 activity, DEVD-Rh110 fluorescence. actives 0.71% (n = 330,000); active = inhibition of at least 40% at 20 µM
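Material: reconstituted apoptosome with Apaf-1, cytochrome c, caspase-9, procaspase-3, dATP / Buffer or medium: pH 7.5 Hepes buffer with CHAPS, BSA, DTT / Also added: cytochrome c with DEVD-Rh110 / Schedule: compound with Apaf-1, dATP, procaspase-3 30 min, then 50 min reaction, room temperature / Technique: rhodamine 110 fluorescence at Ex 480/Em 540 nm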
PRMT1 FP inh: blocks human protein arginine methyltransferase 1 | Q99873 | recombinant PRMT1, activity-based probe fluorescence polarization | inhibition, % at 2.79 µM | actives 1.3% (n = 370,000) | AID 652257;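 active = inhibition above about 21% made by adding two undisclosed values, limit read from the data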
Target sequence (Q99873 whole entry, looked up): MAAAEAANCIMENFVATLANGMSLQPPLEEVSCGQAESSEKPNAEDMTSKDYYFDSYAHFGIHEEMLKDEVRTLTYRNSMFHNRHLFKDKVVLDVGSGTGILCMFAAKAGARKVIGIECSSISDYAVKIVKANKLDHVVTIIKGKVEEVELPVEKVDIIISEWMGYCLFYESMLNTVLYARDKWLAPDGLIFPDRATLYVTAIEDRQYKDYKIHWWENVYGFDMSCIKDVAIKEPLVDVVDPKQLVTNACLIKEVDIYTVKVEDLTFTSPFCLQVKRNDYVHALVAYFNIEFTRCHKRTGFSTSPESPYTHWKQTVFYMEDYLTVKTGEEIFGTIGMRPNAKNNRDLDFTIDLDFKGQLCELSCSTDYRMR
PAD4 inh: inhibitors of human PAD4; Q9UM07; recombinant PAD4, RCA probe fluorescence polarization; inhibition, % at 6.36 µM; actives 0.41% (n = 330,000);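 active = percent inhibition above a cutoff equal to the mean of all tested compounds plus 3 SD, cut at about 15% in these data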
TDP2 absorb: blocks human TDP2 phosphodiesterase activity; O95551; recombinant TDP2, T5PNP hydrolysis, p-nitrophenol absorbance 415 nm; inhibition, % at 12.8 µM; actives 0.34% (n = 370,000); AID 720702;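 active = inhibition above the mean of all tested compounds plus 3 SD, set per campaign, cut at about 25% in these data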
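test system = human TDP2 enzyme | input = TDP2 enzyme at 120 nM final | medium = 50 mM Tris-HCl pH 7.5 with Mg2+, KCl, DTT, BSA | also added = T5PNP substrate, 5 mM | times = 2 h at 37 °C | technique = epi absorbance | benchmarks = high control without enzyme, low control DMSO plus TDP2 | replication = each compound tested once, singlicate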
PAD4 FP conf: PAD4 (human) inhibition, confirmed. shares compounds with PAD4 inh. actives 28% (n = 1,200). AID 488796. recombinant PAD4, RCA probe fluorescence polarization. inhibition, % at 6.36 µM;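 active = mean inhibition across replicates above the hit cutoff set by the earlier primary screen, cut at about 15% in these data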;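 also: inhibitors block active-site labeling by the probe so polarization falls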
A number is an active result; i = inactive; nt = not tested or not shown. The list is not random: actives were taken first. Their share in the collection is about 2.6%.

SMILES | GSTO1 counter | Apaf1 inhib | PRMT1 FP inh | PAD4 inh | TDP2 absorb | PAD4 FP conf
COc1ccccc1NC(=O)c1nc(S(=O)(=O)Cc2ccccc2)ncc1Cl | i | i | i | i | i | nt
CC(=O)NC1C(=O)N(CCN2CCOCC2)c2ccc(C)cc21 (stereo unspecified) | i | nt | nt | i | nt | nt
Cc1cc2c(cc1S(=O)(=O)NCCc1ccc(Cl)cc1)OCC(=O)N2 | i | i | i | i | i | nt
CCC(=O)N(Cc1cc(=O)[nH]c2ccccc12)c1ccccc1 | i | i | i | 21.2 | i | 21.9
Cc1ccc(S(=O)(=O)N2CCCC2=O)c(C)c1N(C)S(C)(=O)=O | i | i | i | 15.7 | i | i
COc1ccc(CCNC(=O)c2c[nH]c3ccc(F)cc3c2=O)cc1OC | i | i | i | 83.2 | i | i
Cc1cccc(-c2cnc(C(O)Cc3ccccc3)[nH]2)c1 (stereo unspecified) | nt | nt | i | nt | i | nt
COc1ccccc1NC(=O)C1CCN(S(=O)(=O)c2cccs2)CC1 | nt | i | i | 18.0 | i | i
Cc1ccc(N(CC(=O)Nc2ccc(C)cn2)S(=O)(=O)c2c(C)nn(C)c2C)cc1 | 36.1 | i | i | 49.0 | i | i
Cc1ccc(S(=O)(=O)N2CCN(C(=O)c3ccc4c(c3)OCO4)CC2)cc1 | i | i | i | i | i | nt
CN1CCS/C1=C/C=C1/SC(=S)N(Cc2ccccc2)C1=O | i | nt | i | 49.2 | i | i
C#CCOCCOCCOCCNc1nc(N2CCN(C(=O)CCCCCCCCCCNC(=O)Cn3cc(C[C@@H](C)O)nn3)CC2)nc(N2CCN(C(=O)CCCCCCCCCCNC(=O)[C@@H]([C@H](C)O)n3cc(C)nn3)CC2)n1 | i | i | nt | i | nt | nt
CCCCNC(=O)C[C@H]1C(=O)N(Cc2ccc(OC)cc2)C2=CCCCC[C@@]21C(=O)OC | nt | nt | i | nt | i | nt
O=C(O)CCC(=O)Nc1ccc(SSc2ccc(NC(=O)CCC(=O)O)cc2)cc1 | i | i | 92.1 | 55.5 | i | 50.0
CC(C)c1ccc(N=c2c([N+](=O)[O-])nn(-c3ccc4c(c3)OCCO4)n2O)cc1 | i | i | i | 18.5 | i | i
COc1cccc(NC(=O)CSc2nc3c(sc4ccccc43)c(=O)n2CCCN2CCCC2)c1 | i | i | i | i | i | nt
Cc1ccc(C=Nc2cccnc2N)cc1 | i | i | nt | 15.2 | nt | i
CCCCCC(=O)N(Cc1ccccc1)c1c(N)n(CCOC)c(=O)[nH]c1=O | i | i | i | 37.9 | i | i
CCc1cccc(NC(=O)CCCn2nc(CC)n3c(cc4occc43)c2=O)c1 | i | i | i | i | i | nt
O=C(NCC(=O)N(c1cccc(F)c1)C(C(=O)NC1CCCC1)c1ccncc1)c1cccs1 (stereo unspecified) | i | i | i | 18.3 | i | i
COc1ccccc1C1c2ccc3ccccc3c2Oc2ncn(CCN(C)C)c(=N)c21 (stereo unspecified) | i | i | i | 18.6 | i | i
Cc1ccc(S(=O)(=O)CCSc2cccc(C(=O)Nc3ccccc3C(=O)O)c2)cc1 | i | i | 77.3 | 18.5 | i | 35.6
COC(=O)CCCC1=CC2=CC(=O)C(C)(OC(=O)c3cccs3)C(=O)C2=CN1CCc1ccccn1 (stereo unspecified) | i | i | i | 17.1 | i | i
COc1cc(/C=N/N2C(=O)CSC2=S)ccc1O | i | i | i | i | i | nt
CCN(CC)C(=O)CC[C@@H]1CC[C@]2(CCCN(C(=O)C3CCCCC3)C2)O1 | nt | nt | i | nt | i | nt
SMILES | GSTO1 counter | Apaf1 inhib | PRMT1 FP inh | PAD4 inh | TDP2 absorb | PAD4 FP conf
COc1ccc(OC)c(-c2cnc(OC(C)(C)C)nc2OC(C)(C)C)c1 | i | i | i | i | i | nt
O=C(O)[C@H](Cc1ccccc1)NC(=O)N1CCC(Cc2ccccc2)CC1 | i | i | i | 42.0 | i | i
COC(=O)C1(C(=O)OC)C/C=C\CN(S(=O)(=O)c2ccccc2[N+](=O)[O-])CC1 | nt | nt | i | nt | i | nt
COc1ccc(C=Nc2cccnc2N)cc1 | i | i | nt | 33.5 | nt | i
CCCCC1=CC2=C(c3ccco3)C(=O)C(C)(OC(=O)c3ccc(OC)cc3)C(=O)C2=CN1CCc1ccccn1 (stereo unspecified) | i | i | i | 28.3 | i | i
COC(=O)N/N=C1/C/C(=N\NC(=O)OC)c2ccccc21 | i | i | i | 20.7 | 50.1 | i
CC(=O)COc1ccc2c(C)c(-c3ccccc3)c(=O)oc2c1 | i | i | i | 22.9 | i | i
COc1ccc(C(=O)Nc2ccc(S(=O)(=O)Nc3cc(C)nc(C)n3)cc2)c(OC)c1 | i | i | 21.2 | 30.8 | i | 21.4
CC(=O)N1[C@H](CO)[C@@H](c2ccccc2)[C@@H]1CN(C(=O)c1ccc(F)cc1)C(C)C | nt | nt | i | nt | i | nt
CCOc1ccc(-n2c(N)c(C(=O)NCc3cccnc3)sc2=S)cc1 | i | i | i | i | i | nt
CC(=O)OCC(=O)NCC1CCN(C(=O)C(=O)c2cc3ccccc3o2)CC1 | nt | nt | i | nt | i | nt
CCOc1ccc(NC(=O)CN(C)C(=O)c2ccc3[nH]c4c(c3c2)CC(C)CC4)cc1OCC (stereo unspecified) | i | i | i | i | i | nt
CCOc1ccc(N2C(=O)CC(Sc3nc(C)cc(C)n3)C2=O)cc1 (stereo unspecified) | i | i | i | i | i | nt
C=CCN1C(=O)[C@@H](CC(=O)N2CCN(C(=O)c3ccco3)CC2)[C@]2(C(=O)OCC)CCCCC/C=C/12 | nt | nt | i | nt | i | nt
Cc1ccc(Cc2c(-c3ccco3)nc3c4ccccc4ccn23)cc1 | nt | nt | i | nt | i | nt
COc1ccc(C(c2c(C)[nH][nH]c2=O)c2c(C)[nH][nH]c2=O)cc1Br | i | i | i | i | i | nt
Cc1cc(C)cc(NC(=O)OC2CCC23CCCCC3)c1 (stereo unspecified) | nt | nt | i | nt | i | nt
COc1ccc(-c2cc(C(=O)N3CCCCCC3)c3ccccc3n2)c(OC)c1 | i | i | i | 16.2 | i | 49.0
COc1cc(SC#N)ccc1N=Cc1c(C)[nH]n(-c2ccc(C)cc2C)c1=O | i | i | i | 22.3 | i | 36.5
COc1ccc(NC(=O)CCS(=O)(=O)c2ccc(OC)cc2)cc1 | i | i | i | 20.4 | i | i
COc1cc(SC#N)ccc1N=Cc1c(C)[nH]n(-c2cccc3ccccc23)c1=O | i | i | nt | 30.9 | nt | 45.5
CCn1c(COc2ccc(Cl)cc2)nnc1SCC(=O)Nc1ccccc1-c1ccccc1 | nt | nt | i | nt | i | nt
COc1ccc(/C=C/C(=O)OCC(=O)c2c(N)n(C)c(=O)n(C)c2=O)c(OC)c1 | i | i | i | 19.2 | i | i
CC12CCC(C(=Nc3ccc(N=C4C(=O)C5(C)CCC4C5(C)C)cc3)C1=O)C2(C)C | i | i | nt | 44.8 | nt | i
COCCN=C1N[C@@H](c2ccccc2)C(C(=O)OC)=C(C)N1Cc1ccccc1 | i | i | i | i | i | nt
Cc1ccc(C(NC(=O)Nc2ccccn2)C(Cl)(Cl)Cl)cc1F (stereo unspecified) | i | i | i | 25.8 | i | i
CNC(=O)NC(=O)CN1C(=O)NC2(CCOc3ccccc32)C1=O (stereo unspecified) | i | i | i | i | i | nt
CC(=O)N1CCCN(S(=O)(=O)c2ccc3c(c2)oc(=O)n3C)CC1 | nt | nt | i | nt | i | nt
COc1ccc(C)cc1N(C(=O)c1ccccc1F)c1nc2ccccc2s1 | i | i | i | 28.6 | i | 29.1
